# Published values collected from several papers.
# CDK5 with p35: Cyclin-dependent kinase 5, with p35 (CDK5, Homo sapiens, UniProt Q00535)
# CDK5: Cyclin-dependent kinase 5 (CDK5, Homo sapiens, UniProt Q00535)
Structure (SMILES),target,assay,setting,endpoint,value
CC(C)(C)c1cc(C=C(C#N)C#N)cc(Br)c1O,CDK5 with p35,"enzyme activity, inhibitor",0.5 µM,remaining activity,102%
Cc1nn(C)cc1-c1nc2c(N3CCN(Cc4ccc(Cl)cc4)CC3)c(Cl)cnc2[nH]1,CDK5,"binding, competition with immobilised ligand",1 µM,remaining binding,76%
Cn1cc(-c2cccc(N3CCc4c(sc5c4CC(C)(C)C5)C3=O)c2CO)cc(Nc2ccncn2)c1=O,CDK5 with p35,"enzyme activity, inhibitor",1 µM,inhibition,3%
Cn1cncc1[C@](O)(COc1ccc(C#N)cc1-c1ccc(OC(F)(F)F)cc1)c1ccc(C#N)cc1,CDK5,"cell-free assay, competition with immobilised ligand",1 µM,remaining binding,92%
COc1ncccc1-c1cnn2ccc(N3CCN(C(=O)OC(C)C)CC3)nc12,CDK5,"binding, competition with immobilised ligand",1 µM,remaining binding,100%
Nc1ncc(-c2nc(N3CCOCC3)nc(N3CCOCC3)n2)c(C(F)F)n1,CDK5,"binding, competition with immobilised ligand",10 µM,remaining binding,100%
Cn1cc(-c2cc(F)cc(N3CCn4c(cc5c4CCCC5)C3=O)c2CO)cc(Nc2ccc(N3CCN(C4COC4)CC3)cn2)c1=O,"Cyclin-dependent kinase 5, with p25 (CDK5, Homo sapiens, UniProt Q00535)","enzyme activity, inhibitor",0.1 µM,inhibition,9%
N#CC1(c2ccccn2)CCN(Cc2cc(C(=O)O)c(=O)n3ccccc23)CC1,CDK5,"cell-free assay, competition with immobilised ligand",1 µM,remaining binding,100%
